Results reported in ChEMBL document CHEMBL1795332, “Renin inhibitors for the treatment of hypertension: design and optimization of a novel series of pyridone-substituted piperidines” (Bioorg Med Chem Lett, 2011).

Test system: not listed separately
Test: Oral bioavailability in Sprague-Dawley rat at 3 mg/kg
Assay type: ADME, organism-based
Conditions: in vivo

bioavailability [%] | SMILES
0 | Cn1ccc([C@H]2CCNC[C@@H]2C(=O)N(Cc2c[nH]c3cccc(F)c23)C2CC2)cc1=O
16 | Cn1ccc([C@H]2CCNC[C@@H]2C(=O)N(Cc2cn(Cc3ccccc3)c3cccc(F)c23)C2CC2)cc1=O
0 | Cn1ccc([C@H]2CCNC[C@@H]2C(=O)N(Cc2cn(Cc3cccnc3)c3cccc(F)c23)C2CC2)cc1=O
0 | Cn1ccc([C@H]2CCNC[C@@H]2C(=O)N(Cc2cn(Cc3ccncc3)c3cccc(F)c23)C2CC2)cc1=O

Biological target: T1, Renin (Homo sapiens, UniProt P00797)
T1 sequence (P00797 whole entry): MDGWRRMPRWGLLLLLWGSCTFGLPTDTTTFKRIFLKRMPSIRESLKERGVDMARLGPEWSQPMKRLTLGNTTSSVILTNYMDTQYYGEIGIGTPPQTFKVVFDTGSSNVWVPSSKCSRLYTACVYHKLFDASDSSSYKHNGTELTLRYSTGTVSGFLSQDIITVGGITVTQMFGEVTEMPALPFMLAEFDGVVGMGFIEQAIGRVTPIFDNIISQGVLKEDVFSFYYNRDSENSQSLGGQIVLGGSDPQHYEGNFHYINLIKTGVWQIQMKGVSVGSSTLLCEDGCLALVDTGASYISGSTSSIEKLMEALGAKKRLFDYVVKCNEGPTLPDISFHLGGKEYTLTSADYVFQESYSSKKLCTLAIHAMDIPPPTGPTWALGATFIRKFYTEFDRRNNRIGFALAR
Test: Inhibition of human recombinant renin using Q-FRET substrate after 3 hrs by fluorescence assay
Conditions: not given

IC50 [nM] | SMILES
150 | COCCCc1cc(CN(C(=O)[C@H]2CNCC[C@@H]2c2ccccc2)C2CC2)cc(OCCOC)c1
45 | COCCCc1cc(CN(C(=O)[C@H]2CNCC[C@@H]2c2cccnc2)C2CC2)cc(OCCOC)c1
200 | CCn1ccc([C@H]2CCNC[C@@H]2C(=O)N(Cc2cc(CCCOC)cc(OCCOC)c2)C2CC2)cc1=O
25 | COCCCc1cc(CN(C(=O)[C@H]2CNCC[C@@H]2c2cc(=O)n(C)c(C)c2C)C2CC2)cc(OCCOC)c1
12 | Cn1ccc([C@H]2CCNC[C@@H]2C(=O)N(Cc2c[nH]c3cccc(F)c23)C2CC2)cc1=O
0.02 | Cn1ccc([C@H]2CCNC[C@@H]2C(=O)N(Cc2cn(Cc3ccccc3)c3cccc(F)c23)C2CC2)cc1=O
0.88 | Cn1ccc([C@H]2CCNC[C@@H]2C(=O)N(Cc2cn(Cc3cccnc3)c3cccc(F)c23)C2CC2)cc1=O
0.24 | Cn1ccc([C@H]2CCNC[C@@H]2C(=O)N(Cc2cn(Cc3ccncc3)c3cccc(F)c23)C2CC2)cc1=O

Biological target: Voltage-gated inwardly rectifying potassium channel KCNH2 (Homo sapiens, UniProt Q12809)
Sequence (Q12809 whole entry): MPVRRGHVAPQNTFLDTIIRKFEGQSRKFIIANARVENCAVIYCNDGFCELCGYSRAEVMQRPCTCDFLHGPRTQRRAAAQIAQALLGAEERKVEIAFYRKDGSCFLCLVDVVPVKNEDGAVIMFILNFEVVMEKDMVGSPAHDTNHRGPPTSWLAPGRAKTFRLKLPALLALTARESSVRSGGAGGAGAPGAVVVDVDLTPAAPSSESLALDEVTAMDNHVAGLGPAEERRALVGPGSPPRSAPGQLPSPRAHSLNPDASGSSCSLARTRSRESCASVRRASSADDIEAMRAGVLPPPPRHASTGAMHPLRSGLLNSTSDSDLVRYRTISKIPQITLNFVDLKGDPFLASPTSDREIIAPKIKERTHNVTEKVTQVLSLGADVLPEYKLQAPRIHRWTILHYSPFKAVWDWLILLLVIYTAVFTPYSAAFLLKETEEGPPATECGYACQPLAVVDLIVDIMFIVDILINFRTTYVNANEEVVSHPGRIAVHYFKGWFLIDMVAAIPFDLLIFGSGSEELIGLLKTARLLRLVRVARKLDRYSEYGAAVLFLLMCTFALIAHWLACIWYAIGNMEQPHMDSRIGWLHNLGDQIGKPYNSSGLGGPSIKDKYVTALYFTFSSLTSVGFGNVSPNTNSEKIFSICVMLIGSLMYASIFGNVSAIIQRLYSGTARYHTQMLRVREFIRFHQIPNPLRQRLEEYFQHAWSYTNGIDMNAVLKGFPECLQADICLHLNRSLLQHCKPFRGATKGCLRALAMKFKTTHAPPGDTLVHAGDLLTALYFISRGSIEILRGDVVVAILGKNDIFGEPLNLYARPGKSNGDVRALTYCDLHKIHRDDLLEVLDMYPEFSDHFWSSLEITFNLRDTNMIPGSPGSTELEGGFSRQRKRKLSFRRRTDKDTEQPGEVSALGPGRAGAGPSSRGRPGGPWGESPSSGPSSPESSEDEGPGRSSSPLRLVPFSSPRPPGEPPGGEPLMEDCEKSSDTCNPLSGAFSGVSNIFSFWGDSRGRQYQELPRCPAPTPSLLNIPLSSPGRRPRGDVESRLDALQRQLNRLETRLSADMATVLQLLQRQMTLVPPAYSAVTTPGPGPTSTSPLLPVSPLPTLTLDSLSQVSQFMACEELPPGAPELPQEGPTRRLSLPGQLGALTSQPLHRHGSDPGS
Test: Inhibition of human ERG
Conditions: not given

SMILES | Ki [nM]
COCCCc1cc(CN(C(=O)[C@H]2CNCC[C@@H]2c2ccccc2)C2CC2)cc(OCCOC)c1 | 7200
COCCCc1cc(CN(C(=O)[C@H]2CNCC[C@@H]2c2cccnc2)C2CC2)cc(OCCOC)c1 | > 29000
CCn1ccc([C@H]2CCNC[C@@H]2C(=O)N(Cc2cc(CCCOC)cc(OCCOC)c2)C2CC2)cc1=O | > 29000
COCCCc1cc(CN(C(=O)[C@H]2CNCC[C@@H]2c2cc(=O)n(C)c(C)c2C)C2CC2)cc(OCCOC)c1 | > 29000
Cn1ccc([C@H]2CCNC[C@@H]2C(=O)N(Cc2c[nH]c3cccc(F)c23)C2CC2)cc1=O | > 29000
Cn1ccc([C@H]2CCNC[C@@H]2C(=O)N(Cc2cn(Cc3cccnc3)c3cccc(F)c23)C2CC2)cc1=O | 12000
Cn1ccc([C@H]2CCNC[C@@H]2C(=O)N(Cc2cn(Cc3ccncc3)c3cccc(F)c23)C2CC2)cc1=O | 15000

Biological target: T1, Renin
Test: Inhibition of renin in human plasma using Q-FRET substrate pretreated for 10 mins before substrate addition measured after 1 hr
Conditions: not given

IC50 [nM] | SMILES
580 | COCCCc1cc(CN(C(=O)[C@H]2CNCC[C@@H]2c2ccccc2)C2CC2)cc(OCCOC)c1
140 | COCCCc1cc(CN(C(=O)[C@H]2CNCC[C@@H]2c2cccnc2)C2CC2)cc(OCCOC)c1
460 | CCn1ccc([C@H]2CCNC[C@@H]2C(=O)N(Cc2cc(CCCOC)cc(OCCOC)c2)C2CC2)cc1=O
80 | COCCCc1cc(CN(C(=O)[C@H]2CNCC[C@@H]2c2cc(=O)n(C)c(C)c2C)C2CC2)cc(OCCOC)c1
8.4 | Cn1ccc([C@H]2CCNC[C@@H]2C(=O)N(Cc2c[nH]c3cccc(F)c23)C2CC2)cc1=O
0.62 | Cn1ccc([C@H]2CCNC[C@@H]2C(=O)N(Cc2cn(Cc3ccccc3)c3cccc(F)c23)C2CC2)cc1=O
2 | Cn1ccc([C@H]2CCNC[C@@H]2C(=O)N(Cc2cn(Cc3cccnc3)c3cccc(F)c23)C2CC2)cc1=O
0.53 | Cn1ccc([C@H]2CCNC[C@@H]2C(=O)N(Cc2cn(Cc3ccncc3)c3cccc(F)c23)C2CC2)cc1=O

Biological target: T2, CYP3A4 (Homo sapiens, UniProt P08684)
T2 sequence (P08684 whole entry): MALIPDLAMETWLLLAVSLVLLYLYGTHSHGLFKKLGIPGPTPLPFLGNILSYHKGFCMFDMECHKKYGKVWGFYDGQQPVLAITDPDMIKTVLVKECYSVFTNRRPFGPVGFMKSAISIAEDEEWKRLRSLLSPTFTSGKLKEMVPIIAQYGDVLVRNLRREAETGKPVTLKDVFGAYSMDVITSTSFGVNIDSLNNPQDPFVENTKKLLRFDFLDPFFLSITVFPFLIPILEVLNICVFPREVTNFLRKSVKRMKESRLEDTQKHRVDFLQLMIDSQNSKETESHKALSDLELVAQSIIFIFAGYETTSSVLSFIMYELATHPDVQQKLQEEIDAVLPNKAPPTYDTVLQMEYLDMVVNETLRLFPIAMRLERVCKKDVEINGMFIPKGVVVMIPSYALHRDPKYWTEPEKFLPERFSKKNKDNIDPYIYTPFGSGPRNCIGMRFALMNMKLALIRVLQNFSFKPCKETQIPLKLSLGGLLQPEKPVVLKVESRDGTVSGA
Test: Reversible inhibition of CYP3A4 assessed as conversion of testosterone to 6-beta-hydroxytestosterone at 10 uM relative to control
Assay type: ADME
Conditions: probe testosterone

activity % at 10 µM [%] | SMILES
33 | COCCCc1cc(CN(C(=O)[C@H]2CNCC[C@@H]2c2ccccc2)C2CC2)cc(OCCOC)c1
75 | COCCCc1cc(CN(C(=O)[C@H]2CNCC[C@@H]2c2cccnc2)C2CC2)cc(OCCOC)c1
70 | CCn1ccc([C@H]2CCNC[C@@H]2C(=O)N(Cc2cc(CCCOC)cc(OCCOC)c2)C2CC2)cc1=O
41 | COCCCc1cc(CN(C(=O)[C@H]2CNCC[C@@H]2c2cc(=O)n(C)c(C)c2C)C2CC2)cc(OCCOC)c1
74 | Cn1ccc([C@H]2CCNC[C@@H]2C(=O)N(Cc2c[nH]c3cccc(F)c23)C2CC2)cc1=O
19 | Cn1ccc([C@H]2CCNC[C@@H]2C(=O)N(Cc2cn(Cc3ccccc3)c3cccc(F)c23)C2CC2)cc1=O
61 | Cn1ccc([C@H]2CCNC[C@@H]2C(=O)N(Cc2cn(Cc3cccnc3)c3cccc(F)c23)C2CC2)cc1=O
44 | Cn1ccc([C@H]2CCNC[C@@H]2C(=O)N(Cc2cn(Cc3ccncc3)c3cccc(F)c23)C2CC2)cc1=O

Biological target: T2, CYP3A4
Test: Time dependent inhibition of CYP3A4 assessed as conversion of testosterone to 6-beta-hydroxytestosterone at 10 uM relative to control
Assay type: ADME
Conditions: probe testosterone
Method in brief: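 Rate of CYP3A4 conversion of testosterone (250 μM) to 6-β-hydroxytestosterone measured before and after a 30 min incubation with compound at 10 μM (in DMSO). Difference expressed as % loss.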

inhibition at 10 µM [%] | SMILES
0 | COCCCc1cc(CN(C(=O)[C@H]2CNCC[C@@H]2c2ccccc2)C2CC2)cc(OCCOC)c1
9 | COCCCc1cc(CN(C(=O)[C@H]2CNCC[C@@H]2c2cccnc2)C2CC2)cc(OCCOC)c1
5 | CCn1ccc([C@H]2CCNC[C@@H]2C(=O)N(Cc2cc(CCCOC)cc(OCCOC)c2)C2CC2)cc1=O
0 | COCCCc1cc(CN(C(=O)[C@H]2CNCC[C@@H]2c2cc(=O)n(C)c(C)c2C)C2CC2)cc(OCCOC)c1
0 | Cn1ccc([C@H]2CCNC[C@@H]2C(=O)N(Cc2c[nH]c3cccc(F)c23)C2CC2)cc1=O
43 | Cn1ccc([C@H]2CCNC[C@@H]2C(=O)N(Cc2cn(Cc3ccccc3)c3cccc(F)c23)C2CC2)cc1=O
44 | Cn1ccc([C@H]2CCNC[C@@H]2C(=O)N(Cc2cn(Cc3cccnc3)c3cccc(F)c23)C2CC2)cc1=O
29 | Cn1ccc([C@H]2CCNC[C@@H]2C(=O)N(Cc2cn(Cc3ccncc3)c3cccc(F)c23)C2CC2)cc1=O

Test system: not listed separately
Test: Oral bioavailability in Sprague-Dawley rat at 20 mg/kg
Assay type: ADME, organism-based
Conditions: in vivo

bioavailability [%] | SMILES
61 | COCCCc1cc(CN(C(=O)[C@H]2CNCC[C@@H]2c2cccnc2)C2CC2)cc(OCCOC)c1
1 | CCn1ccc([C@H]2CCNC[C@@H]2C(=O)N(Cc2cc(CCCOC)cc(OCCOC)c2)C2CC2)cc1=O
0 | COCCCc1cc(CN(C(=O)[C@H]2CNCC[C@@H]2c2cc(=O)n(C)c(C)c2C)C2CC2)cc(OCCOC)c1
